Measurements taken from ChEMBL document CHEMBL4513216, “Probing the Open Global Health Chemical Diversity Library for Multistage-Active Starting Points for Next-Generation Antimalarials” (ACS Infect Dis, 2020).

Experiment: Toxicity liver stage against HepG2, at 10uM
Type: cell-based
Parameters: test concentration 10 uM, cell line HepG2-A16-CD81EGFP
Conditions: human, HepG2-A16-CD81EGFP cells; read-out: INHIBITION
How it was run: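 Uninfected HepG2-A16-CD81EGFP cells, 3 × 10^3 per well, 1536-well, plated on prespotted compound at 10 μM final, parasite-free screening media added to match infected plates; puromycin 10 μM positive, DMSO 0.5% negative; run in parallel with 48 h PbLuc assay at 37 °C, 5% CO2; viability by CellTiter-Glo luminescence, normalized to controls.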

Structure (SMILES) | cytotoxicity at 10 µM [%]
Cc1nn(C)c(C)c1-c1cnc(CC2CCNC2)cn1 (configuration not stated) | -8.41
Cc1nc(C2CCCN(C(=O)C(C)(C)n3cc(Cl)cn3)C2)no1 (configuration not stated) | -2.09
CNC(=O)c1nn(C)cc1NC(=O)C(C)n1ncc(Cl)c1C (configuration not stated) | 8.77
COCC(=O)N1CCc2ccc(=O)n(CC3CC3)c2CC1 | 6.7
COC(=O)C1CN(Cc2ccn(-c3ccc(F)cc3)n2)CCO1 (configuration not stated) | -8.51
N#Cc1ccc(-c2nnc(CSCCN3CCOCC3)o2)cc1 | -5.08
CCN(Cc1c(C)nn(CC)c1C)S(=O)(=O)c1cn(C)nc1C | 7.36
CC(C(=O)N1CCc2sccc2C1)N1CCC(S(N)(=O)=O)CC1 (configuration not stated) | 9.26
CCC(=O)N1CCCCC1c1nc(O)c2c(n1)CN(C(C)=O)CC2 (configuration not stated) | 0.525
COC(=O)c1ccoc1CN(C)CC(=O)NC1CC1 | -1.96
COCCc1noc(CN2CCCCC2Cn2cc(C)cn2)n1 (configuration not stated) | -8.54
Cc1ncsc1CN1C[C@@H](OCC2CC2)[C@H]2OCCC[C@H]21 | -9.76
CCn1c(C2CCCN(Cc3cccc4cnccc34)C2)nn(C)c1=O (configuration not stated) | -6.29
O=C(Cc1cccnc1)NCCSc1ccccc1F | -6.45
Cc1ccc(F)c(OC2(C(=O)O)CCN(C(=O)c3ccccc3)CC2)c1 | 4.2
COc1cccc(OC2CN(C(=O)CCn3cnc4ccccc43)C2)c1 | 3.67
COc1ccc2c(C)c(C(=O)NCC3CN(S(C)(=O)=O)CCO3)oc2c1 (configuration not stated) | 9.52
COc1ccc(-n2cccn2)c(CN2CCC3(CCNCC3)C2)c1 | 0.0652
COCCN(Cc1ccccc1)C(=O)c1cnn(C)c1C | -144
N#CC1(C(=O)N2CCN(Cc3cscn3)CC2)CCCC1 | -8.08
CCn1nnc2c1C(COCC(=O)N(C)C)CN(Cc1ccco1)C2 (configuration not stated) | -4.96
CCOC(=O)Cn1cccc(S(=O)(=O)N2CCCC2)c1=O | 13.4
O=C(c1ccc(N2CCOCC2)nc1)N1CCCC(n2ccnc2)C1 (configuration not stated) | -18.2

Structure (SMILES) | cytotoxicity at 10 µM [%]
O=S(=O)(CC1CCOCC1)NCc1ncc(-c2ccccc2)o1 | -12.6
Cc1ccc(CN2C[C@@H]3[C@@H](C(=O)N4CCCC4)CCS(=O)(=O)[C@@H]3C2)cc1 | 0.411
Cc1nn(-c2ccccc2)nc1C(=O)N1CCCC1c1cnn(C)c1 (configuration not stated) | -0.857
O=C(C[C@@H]1COC[C@H]2CN(Cc3ccc(F)cc3)C[C@@H]12)N1CCCC1 | 4.09
O=C(CN1CCCC1c1cccs1)N1CCc2sccc2C1 (configuration not stated) | -17
O=C(Cc1ccc(F)cc1)NCCNc1cc(N2CCCC2)cnn1 | -3.29
Oc1cc(CCC2CCCCN2)cc(-c2cccnc2)c1 (configuration not stated) | 4.11
CC(Cn1cccn1)NCc1csc2c1CCCC2 (configuration not stated) | -2.86
Cc1noc(C2CCN(C(=O)CCc3ccccn3)CC2)n1 | -3.25
Cn1cc(NC(=O)c2cc[nH]n2)cc(Cl)c1=O | -18.3
CCc1nc(CCNc2ccc(S(N)(=O)=O)cc2C#N)cs1 | -54.6
CCn1nccc1S(=O)(=O)N1CCC2(CCCN(C(C)C)C2=O)C1 (configuration not stated) | -10.9
COCC1c2nnn(CC3CC3)c2CCN1C(=O)c1sccc1C (configuration not stated) | -147
CCc1cnc(CNC(=O)N2CCCC(c3ncc[nH]3)C2)s1 (configuration not stated) | 8.2
CN(C)S(=O)(=O)Nc1ccc(-n2nccc2C(F)(F)F)cc1 | 5.65
CC(C)(C)NC(=O)CN1CCCN(Cc2cc(C#N)ccc2F)CC1 | -4.62
Cc1cccc(-c2nc3cc(S(=O)(=O)N4CCCC4)ccc3n2C)n1 | 16.8
CCN1CCC(CNC(=O)Nc2cccnc2OC)CC1 | -0.523
CN(C)C(=O)N1CCn2c(Cn3cccn3)cnc2C1 | -76.7
CCS(=O)(=O)NCc1nc(C)cc(N2CCCC2)n1 | -0.714
CN(CC1COc2ccccc2O1)C(=O)NCCCn1cccn1 (configuration not stated) | -7.27
CCC(CC#N)n1ccc(C(F)(F)F)n1 (configuration not stated) | -8.38
Cc1cc(-c2cnc(NCc3ccccn3)nc2C(C)C)on1 | -1.51

Structure (SMILES) | cytotoxicity at 10 µM [%]
COc1ccccc1C1CCN(C(=O)c2ncccc2OC(C)C)C1 (configuration not stated) | -0.67
CC(C)Cc1cc(C(=O)NC(C)(C)c2nnc(N)s2)n(C)n1 | 0.91
CCc1nc(NC(=O)NCCc2cscn2)nn1C | 2.31
CN1CCN(c2cc(CNC(=O)Cn3cccn3)ccn2)CC1 | -11.6
O=C1COc2cc(C(=O)NS(=O)(=O)c3ccccc3F)ccc2N1 | -4.79
O=C(NC1CC(=O)N(C2Cc3ccccc3C2)C1)c1ccsc1 (configuration not stated) | -1.98
Cc1ccc(Cl)c(NC(=O)NC2(C)CCOC2)c1 (configuration not stated) | -46.7
Cc1ccc(O[C@@H]2C[C@H]3CN(Cc4nccn4C)CCN3C2)cc1 | 3.39
Cc1noc(CN2Cc3ccccc3CC2c2nnc(C)o2)n1 (configuration not stated) | -4.62
Cc1ccc(O)c(C(=O)NCCCS(=O)(=O)Cc2ccccc2)c1 | 33.6
CC(=O)N(Cc1ncc(C)o1)C1CCN(CCc2ccncc2)C1 (configuration not stated) | 1.3
Cc1nc(Cn2c3c(ccc2=O)CC(N)CC3)cs1 (configuration not stated) | 1.88
Cc1nnc(NCc2ccccc2F)c(C#N)c1C | -9.71
CC(=O)N(C)CC(=O)NC1(c2ccc(Cl)c(Cl)c2)CC1 | -5.57
CC(C)Cc1nc(CN2CCN(CC(O)c3ccccc3)CC2)no1 (configuration not stated) | -14.4
O=C1CN([C@@H]2CC[C@@H](NS(=O)(=O)c3ccccc3)[C@H]2O)CCN1 | 7.41
CNc1cc(CNC(=O)c2ccccc2OC)nc(-c2ccncc2)n1 | -13.7
CN1CC(=O)N(c2cnn(C)c2)CC12CCN(CC1CC1)C2 (configuration not stated) | 7.6
CCc1ncc(C(=O)N2CCN(c3cnn(C)c(=O)c3)CC2)cn1 | -8.3
COCC1CN(C(=O)Cc2ccccn2)Cc2ncnn2C1 (configuration not stated) | -2.47
CC(C)(O)CCc1ccc(C(=O)NCCC2CCCOC2)cc1 (configuration not stated) | 0.782
COc1ccc(CC(=O)N2CCN(Cc3ccco3)C[C@@H]2C)cc1OC | 3.88
CCN(CC(=O)NC)S(=O)(=O)N1CCCCCC1 | 5.04

Structure (SMILES) | cytotoxicity at 10 µM [%]
O=C(c1cnn2ccccc12)N1CCCC(OCc2ccccn2)C1 (configuration not stated) | -3.74
N#Cc1ccc(CN2CCN(C(=O)c3cc(C4CC4)[nH]n3)CC2)cc1 | 18.9
O=C(NCCCN1CCN(c2ncccn2)CC1)NCC1CCCO1 (configuration not stated) | -43.1
O=C([C@@H](O)Cc1ccccc1)N1CCCn2cncc2C1 | 2.55
O=C(C1CC1)N1CC2(CCNCC2)c2cc(F)ccc21 | 0.317
CC1=C(C(=O)N(C)Cc2noc3c2CCCC3)C(C)NC(=O)N1 (configuration not stated) | -0.844
CN(C)C(C(=O)NCc1cc(C(C)(C)C)n[nH]1)c1ccc(F)cc1 (configuration not stated) | -5.54
CCC(C(=O)NCc1cccnc1)N(c1cccc(C)c1)S(C)(=O)=O (configuration not stated) | 2.57
COc1cccc(-c2n[nH]c3c2CN(C(=O)c2oc(C)cc2C)CC3)c1 | -3.17
c1ccc(CCCN2CCCN(c3ncnc4[nH]ccc34)CC2)cc1 | -5.86
Cc1cccc(C(=O)Nc2ccc(OC3CCOCC3)c(C)c2)n1 | -8.99
Cc1nsc(C(=O)NCCc2ccc(F)cc2)n1 | -6.92
Cc1noc(C)c1CN1CCC2(CC1)NC(=O)CC2c1ccncc1 (configuration not stated) | 0.635
Cc1ncccc1Oc1ncnc(N2CCCC(O)(CO)CC2)c1C (configuration not stated) | 4.3
COc1cc(CN(Cc2ccccn2)CC(C)C)cc2c1OCO2 | -16
Cc1cncc(C(=O)N[C@@H]2CC[C@@H](N3CCOCC3)[C@@H]2O)c1 | 0.331
COC(=O)NCC(=O)N1CCc2cc(Cl)cc(Cl)c2C1 | 0.598
Cc1ccc(C(C)(O)CNC(=O)c2sccc2OC(F)F)o1 (configuration not stated) | -1.34
CN1CCN(c2ccccc2NC(=O)NCCc2ccc(O)cc2)CC1 | -0.37
O=S(=O)(c1ccc(Cl)cc1)N1CCOC[C@H](Oc2cnccn2)C1 | -2.57
c1cncc(COc2ccccc2CNC2CCc3ncnn3C2)c1 (configuration not stated) | -3.69
COc1cccc(CN2CCN(C(=O)Nc3nc(C)ns3)CC2=O)c1 | -3.05
Cc1noc(C)c1-c1cncc(C2CCCN2Cc2cc[nH]n2)n1 (configuration not stated) | 13

Structure (SMILES) | cytotoxicity at 10 µM [%]
Cc1nc2c(c(NCCNC(=O)C(C)C)n1)Cc1ccccc1OC2 | 4.74
O=C(NCc1ccc(Cl)cc1)C1CCCN(c2ccc3nncn3n2)C1 (configuration not stated) | 6.44
CN(C)CCn1ccc2cc(NC(=O)NCc3ccon3)ccc21 | -2.51
Cc1ccccc1-n1c(C)cc(=O)[nH]c1=O | -2.4
COc1nn(C)c2c1CCCN(C(=O)c1cscn1)C2 | -97.2
CCCNC(=O)CN1CCN(c2nc(CC)ns2)CC1 | -3.53
O=C(CCc1ccccc1)N1CCC(c2n[nH]c(C3CC3)n2)CC1 | -5.35
Cc1nn(C)c(C)c1CN(C(=O)c1cc(Cl)c[nH]c1=O)C(C)C | -3.25
O=C(N1CCOCC1)N1CCCC1c1nc(-c2ccccn2)no1 (configuration not stated) | 10.7
COCCNc1nc(N2CCCC2)nc2nccnc12 | 0.649
CC(C)Nc1ncccc1C(=O)NCc1ccnn1C | -5.87
Cc1ncc(CN2CCCC2)c2cc(C(=O)c3ccc(Br)cc3)oc12 | 1.46
CCCN1CCC(NC(=O)c2ccnc(SCC)c2)CC1 | -4.14
CCOCC1CN(C(=O)c2ccncn2)Cc2cnn(C)c21 (configuration not stated) | -143
O=C(O)c1cccc(CN2CCC(c3ccnc4ccnn34)CC2)c1 | -16.2
COc1ccc(CN2Cc3[nH]nc(C(=O)N(C)C)c3C2)cc1 | -2.48
O=C([C@@H]1C[C@@H]2CCN(c3cccc(F)c3)C[C@H]2O1)N1CCCC1 | -1.34
CC(C)c1ccc(OCCC(=O)N2CCC(C(N)=O)CC2)cc1 | -11.5
Cc1ccc(CNC(=O)c2nc3c(n2C)CCN(c2ncccn2)C3)o1 | -119
CCc1noc(C(C)SCCS(C)(=O)=O)n1 (configuration not stated) | 5.5
